In ChEMBL document CHEMBL1275408, “A chemical genomic screen in Saccharomyces cerevisiae reveals a role for diphthamidation of translation elongation factor 2 in inhibition of protein synthesis by sordarin” (2008) one finds MIC and Activity data, which are given here for 1 molecule.

The test system of test [1] is Saccharomyces cerevisiae. Briefly: Antifungal activity against Saccharomyces cerevisiae BY4741 harboring COQ1 YBR003W mutant gene by spectrophotometry. Type of test: functional. The gist of the method:
(§1)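 Screen of BY4741 KanMX4 deletion strains pre-grown 3 days at 28°C in YPD with G418 (150 mg/liter), then pinned into liquid SC containing GM193663. The sensitivity screen used 2 ng/ml; the resistance screen used 62.5 ng/ml, with validation at 62.5, 125 and 500 ng/ml. OD595 was read every 24 h over 5 days at 28°C. Growth was scored relative to wild type and to drug-free controls. Retests were at least in duplicate.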

In test [2] the test system is Saccharomyces cerevisiae. Briefly: Antifungal activity against Saccharomyces cerevisiae BY4741 harboring PUF3 YLL013C mutant gene by spectrophotometry. Type of test: functional. The method in brief: (§2)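 Haploid MATa BY4741 KanMX4 deletion strains pinned from frozen stocks into YPD + G418 (150 mg/liter), grown 3 days at 28°C to confluence, then pin-replicated into SC liquid with no drug or sordarin derivative GM193663 (2 ng/ml sensitivity; 62.5 ng/ml resistance). 28°C, OD595 read every 24 h for 5 days; growth scored relative to wild type on same plate and to untreated mutant.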

The test system of test [3] is Saccharomyces cerevisiae. Briefly: Antifungal activity against Saccharomyces cerevisiae BY4741 harboring RAD28 YDR030C mutant gene by spectrophotometry. Type of test: functional. The gist of the method:
as §2

Test [4] deals with Saccharomyces cerevisiae. In words: Antifungal activity against Saccharomyces cerevisiae BY4741 harboring BAP2 YBR068C mutant gene by spectrophotometry. It counts as functional. The method in brief: as §1
The subject of test [5] is Saccharomyces cerevisiae. Briefly: Antifungal activity against Saccharomyces cerevisiae BY4741 harboring GGC1 YDL198C mutant gene by spectrophotometry. Type of test: functional. The gist of the method:
as §1

The subject of test [6] is Saccharomyces cerevisiae. Briefly: Antifungal activity against Saccharomyces cerevisiae BY4741 harboring THI20 YOL055C mutant gene by spectrophotometry. Type of test: functional. The method in brief:
as §2

Test [7] deals with Saccharomyces cerevisiae. Briefly: Antifungal activity against Saccharomyces cerevisiae BY4741 harboring BEM2 YER155C mutant gene by spectrophotometry. It counts as functional. The gist of the method: as §1
Test [8] relates to Saccharomyces cerevisiae. Briefly: Antifungal activity against Saccharomyces cerevisiae BY4741 harboring SBE2 YDR351W mutant gene by spectrophotometry. It counts as functional. The gist of the method:
as §2

Test [9] deals with Saccharomyces cerevisiae. Briefly: Antifungal activity against Saccharomyces cerevisiae BY4741 harboring ATP12 YJL180C mutant gene assessed as reduction in fungal growth at 2 ng/ml by spectrophotometry. It counts as functional, organism-based. The method in brief: (§3)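 Haploid BY4741 KanMX4 deletion strains pre-grown in YPD with G418 (150 mg/liter) for 3 days at 28°C. They were then pin-replicated into liquid SC with sordarin derivative GM193663 at 2 ng/ml, or without drug. Plates were incubated at 28°C and OD595 read every 24 h for 5 days. Growth was scored against wild type on the same plate and against the drug-free mutant. Hits were retested at least in duplicate.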

The subject of test [10] is Saccharomyces cerevisiae. Briefly: Antifungal activity against Saccharomyces cerevisiae BY4741 harboring AFG3 YER017C mutant gene assessed as reduction in fungal growth at 2 ng/ml by spectrophotometry. Type of test: functional, organism-based. The method in brief: as §3
Test [11] relates to Saccharomyces cerevisiae. In words: Antifungal activity against Saccharomyces cerevisiae BY4741 harboring deletion mutation in dph3 gene at 300 to 500 ng/ml after 24 hrs by liquid growth assay. Type of test: functional.
The subject of test [12] is Saccharomyces cerevisiae. In words: Antifungal activity against Saccharomyces cerevisiae BY4741 assessed as reduction in fungal growth up to 500 ng/ml for 72 hrs by spectrophotometry. It counts as functional, organism-based. The method in brief:
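BY4741 grown overnight in SC (synthetic complete) medium, then inoculated into microtiter wells of SC medium containing successive twofold dilutions of sordarin starting at 500 ng/ml (range 0–500 ng/ml). Cultures incubated at 28°C, and growth followed as a growth inhibition curve.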

The subject of test [13] is Saccharomyces cerevisiae. Briefly: Antifungal activity against Saccharomyces cerevisiae BY4741 harboring deletion mutation in dph1 gene at 100 ng/ml by plate assay. It counts as functional, organism-based. The gist of the method:
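Spot test on solid SC glucose plates with or without 100 ng/ml sordarin. Drops of 10^5 cells plus 10-fold serial dilutions of each dph deletion strain were spotted alongside the parental strain. Plates were incubated at 28°C for 6 days and imaged every 24 h.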

Test [14] has as its system Saccharomyces cerevisiae. In words: Antifungal activity against Saccharomyces cerevisiae BY4741 harboring YHL041W mutation in unknown gene by spectrophotometry. It counts as functional. The gist of the method:
(§4)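 Deletion strains from the nonessential haploid MATa BY4741 collection (KanMX4 replacement) were grown in YPD with G418 at 28°C for 3 days, then pinned into liquid SC with or without sordarin derivative GM193663 (2 ng/ml for sensitivity, 62.5 ng/ml for resistance). Cultures were kept at 28°C and read at OD595 every 24 h for 5 days. Growth was scored against wild type on the same plate and against the drug-free control. Hits were retested at least in duplicate.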

Test [15] has as its system Saccharomyces cerevisiae. In words: Antifungal activity against Saccharomyces cerevisiae BY4741 harboring YER087W mutation in unknown gene by spectrophotometry. It counts as functional. The gist of the method:
as §4

Test [16] concerns Saccharomyces cerevisiae. Briefly: Antifungal activity against Saccharomyces cerevisiae BY4741 harboring COX11 YPL132W mutant gene by spectrophotometry. Type of test: functional. The gist of the method:
as §1

Each structure is given as a SMILES string. Activity calls are given as the source filed them. No cut-off for these calls is given here.

In the case of `CO[C@H]1[C@@H](O)[C@H](O)[C@H](OC[C@@]23C[C@@H]4[C@H](C)CC[C@H]4[C@@]4(C=O)CC2C=C(C(C)C)[C@@]34C(=O)O)O[C@@H]1C` [SORDARIN], the MIC (in general, the lowest concentration that inhibits growth of the organism) is greater than 0.5 µg/mL in test [1]; greater than 0.5 µg/mL in test [2]; greater than 0.5 µg/mL in test [3]; greater than 0.125 µg/mL in [4]; greater than 0.5 µg/mL in test [5]; greater than 0.5 µg/mL in [6]. The MIC was greater than 0.5 µg/mL in [7]; greater than 0.5 µg/mL in [8]; greater than 0.5 µg/mL in test [14]; greater than 0.5 µg/mL in [15]; greater than 0.125 µg/mL in [16]. For the same molecule, the outcome in test [9], in test [10] and in test [12] was Active. Moreover, the Activity in test [11] was found to be 50%. The MIC entry in test [13] was “inactive”.
